What was measured:
[1] = test system: intestinal epithelium (duodenum villi); test: In vivo intestinal uptake of nanoparticles; parameters: species or system CD-1 mice and nude mice; conditions: 0.5 mg/kg oral gavage, 2 h, CD-1 and nude mice
[2] = test system: Caco2, MCF7, and MDA-MB-231 cells; test: In vitro cellular uptake assays; assay type: cell-based, human; conditions: 2 h incubation
Procedure, shortened: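 Caco2, MCF7 and MDA-MB-231 cells were incubated 2 h with free DiD or DiD-loaded plain or Fc-targeted nanoparticles, then fixed in 4% formalin in PBS. Membranes were labelled with a lipophilic dye and nuclei counterstained with DAPI; cells were examined by fluorescence microscopy. For competition, cells were pretreated 30 min with IgG Fc fragments.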

[3] = Plasma pharmacokinetics after oral administration; assay type: in vivo; conditions: 160 mg/kg oral, female CD-1 mice
Procedure, shortened: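 Female CD-1 mice were randomised into three groups and given a single oral dose of 160 mg/kg: free compound in PEG400:ethanol:saline (57.1:14.3:28.6), plain nanoparticles or Fc-targeted nanoparticles.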

MDA-MB-231 cells = test: Cell cycle distribution assay; assay type: cell-based, human; conditions: MDA-MB-231, 24 h, tested 0, 20, 50, 100 ng/mL
MDM2 = MDM2 (Homo sapiens, UniProt Q00987); test: Western blotting of MDM2, p53 and p21 in breast cancer cells; assay type: cell-based; conditions: 20 ng/mL, 24 h, MCF7 and MDA-MB-231 cells
Chain of MDM2 (Q00987 whole entry): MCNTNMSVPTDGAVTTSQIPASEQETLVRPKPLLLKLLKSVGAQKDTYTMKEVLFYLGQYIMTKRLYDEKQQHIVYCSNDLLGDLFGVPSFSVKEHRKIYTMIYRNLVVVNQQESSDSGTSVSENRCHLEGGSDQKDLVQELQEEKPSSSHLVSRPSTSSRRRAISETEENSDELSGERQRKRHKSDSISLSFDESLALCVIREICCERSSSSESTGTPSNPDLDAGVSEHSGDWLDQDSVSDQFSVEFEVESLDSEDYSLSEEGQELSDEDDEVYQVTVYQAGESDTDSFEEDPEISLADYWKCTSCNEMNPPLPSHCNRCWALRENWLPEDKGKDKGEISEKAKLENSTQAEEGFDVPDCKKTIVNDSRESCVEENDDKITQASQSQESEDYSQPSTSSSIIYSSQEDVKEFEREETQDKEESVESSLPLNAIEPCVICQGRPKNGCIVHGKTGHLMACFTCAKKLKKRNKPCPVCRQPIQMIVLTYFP

MCF7 cells = test: Cell cycle distribution assay; assay type: cell-based, human; conditions: MCF7, 24 h, tested 0, 20, 50, 100 ng/mL
Caco2 cell monolayers = test: Caco2 cell monolayer permeability assay; assay type: in vitro ADME, human; conditions: apical to basolateral, 5 µg/mL, 120 min, 37°C, HPLC
Procedure, shortened: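 Caco2 cells grown on polycarbonate Transwell inserts, with monolayer integrity followed by TEER. Free or nanoparticle-formulated test compound (5 µg/mL) added apically; apical-to-basolateral transport tracked over 120 min by HPLC. Papp = (∂Q/∂t)/(A×C₀). For competition, cells were pretreated 30 min with IgG Fc fragments; transported Fc was quantified by human IgG Fc ELISA. Means ± SEM, at least three independent experiments.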

[4] = test system: MDA-MB-231 orthotopic tumors; test: MDA-MB-231 orthotopic tumor model, in vivo efficacy; parameters: species or system nude mice; conditions: 160 mg/kg/day oral
Procedure, shortened: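 Female athymic nu/nu mice, 4–6 weeks, received 1×10⁶ MDA-MB-231 cells in the second thoracic mammary fat pad under anaesthesia. After 2 weeks, mice were split into groups of 10. Dosing was by oral gavage, 5 days/week for 24 days: free compound in PEG400:ethanol:saline (57.1:14.3:28.6) or nanoparticles at 160 mg/kg/day, Fc-targeted form at 80 or 160 mg/kg/day; controls got vehicle. Mice with lung metastasis were counted at the end.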

| Compound | DiD fluorescence in the villi of the duodenum [1] | Cellular uptake of DiD (fluorescence microscopy) [2] | Cmax (peak plasma concentration of SP141) [3] | Concentration at which G2/M phase cell cycle arrest starts to be induced (MDA-MB-231 cells) | Effect on MDM2, p53 and p21 expression (MDM2) | Concentration at which G2/M phase cell cycle arrest starts to be induced (MCF7 cells) | Apparent permeability coefficient (Papp) (Caco2 cell monolayers) | Inhibition of MDA-MB-231 tumor growth ([4]; 5 days/week, Day 24) | Incidence of lung metastasis (mice with metastatic lesions in the lungs) ([4]; 24 days, 10 mice/group) |
| --- | --- | --- | --- | --- | --- | --- | --- | --- | --- |
| CCCCCCCCCCCCCCCCCCN1C(=CC=CC=CC2=[N+](CCCCCCCCCCCCCCCCCC)c3ccccc3C2(C)C)C(C)(C)c2ccccc21.[O-][Cl+3]([O-])([O-])[O-] [DiD, 1,1'-dioctadecyl-3,3,3',3'-tetramethylindodicarbocyanine perchlorate] | not observed | unable to diffuse into the cells | – | – | – | – | – | – | – |
| COc1ccc2[nH]c3c(-c4cccc5ccccc45)nccc3c2c1 [SP141] | – | – | 4300 ng/mL | 100 ng/mL | did not show significant effects | 100 ng/mL | 70 ×10⁻⁶ cm/s | 51% | 4/10 |

From publication PMC5224916 (Journal of controlled release : official journal of the …, 2016)
